Measurements published in PMC4083110 (Molecular & Cellular Proteomics : MCP, 2014).

Key:
SH2D1B SH2 domain = target: T1, SH2D1B SH2 domain (Homo sapiens, UniProt O14796); assay: FP saturation binding; conditions: result in words
T1 sequence (O14796 5-101 limits assumed): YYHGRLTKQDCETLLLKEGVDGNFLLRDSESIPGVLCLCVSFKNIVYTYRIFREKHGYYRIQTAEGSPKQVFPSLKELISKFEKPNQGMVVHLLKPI
How it was run: (§1)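 Multi-SH2 genes were used as tandem proteins that kept the linker residues. Automated high-throughput FP saturation binding was run against 178 synthetic phosphopeptides from RTK, GAB1 and androgen receptor tyrosine sites. Millipolarization readings were fitted to P_obs = Pmax·[Protein]/(K_D+[Protein]) by least squares regression to give K_D.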

Shp2/PTPN11 SH2 domain = target: T2, Shp2/PTPN11 SH2 domain (Homo sapiens, UniProt Q06124); assay: FP saturation binding, construct not stated; conditions: result in words
T2 sequence (Q06124 2-593): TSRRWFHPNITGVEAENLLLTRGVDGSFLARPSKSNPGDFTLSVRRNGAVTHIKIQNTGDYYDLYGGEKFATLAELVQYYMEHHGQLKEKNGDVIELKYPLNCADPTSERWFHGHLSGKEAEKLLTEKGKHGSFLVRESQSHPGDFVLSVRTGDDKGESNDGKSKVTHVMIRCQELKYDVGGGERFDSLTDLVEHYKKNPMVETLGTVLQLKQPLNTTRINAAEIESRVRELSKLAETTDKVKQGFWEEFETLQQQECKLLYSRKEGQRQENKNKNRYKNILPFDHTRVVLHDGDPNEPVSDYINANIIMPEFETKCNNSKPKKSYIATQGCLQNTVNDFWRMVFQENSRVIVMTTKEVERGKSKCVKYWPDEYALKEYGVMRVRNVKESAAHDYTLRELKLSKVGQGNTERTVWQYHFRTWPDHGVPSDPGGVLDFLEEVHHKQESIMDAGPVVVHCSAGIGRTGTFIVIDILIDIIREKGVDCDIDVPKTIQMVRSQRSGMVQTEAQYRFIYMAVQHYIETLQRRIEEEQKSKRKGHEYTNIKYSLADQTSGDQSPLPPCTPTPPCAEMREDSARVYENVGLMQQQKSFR
How it was run: as §1

[1] = tested on: c-Src family kinase SH2 domains; assay: FP saturation binding, domain family; design: species or system human; conditions: result in words
How it was run: as §1

[2] = tested on: tensin family SH2 domains; assay: FP saturation binding, domain family; design: species or system human; conditions: result in words
How it was run: as §1

RASA1 SH2 domains = target: T3, RASA1 SH2 domains (Homo sapiens, UniProt P20936); assay: FP saturation binding, construct not stated; conditions: result in words
T3 sequence (P20936 181-441 limits assumed): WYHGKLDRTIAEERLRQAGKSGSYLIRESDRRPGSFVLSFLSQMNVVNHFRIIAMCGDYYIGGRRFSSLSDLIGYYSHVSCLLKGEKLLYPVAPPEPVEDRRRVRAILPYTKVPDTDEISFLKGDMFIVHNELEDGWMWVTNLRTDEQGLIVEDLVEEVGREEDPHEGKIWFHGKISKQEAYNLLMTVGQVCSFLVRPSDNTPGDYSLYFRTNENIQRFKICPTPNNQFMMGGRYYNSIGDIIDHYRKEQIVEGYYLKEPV
How it was run: as §1

PLCG1 SH2 domains = target: T4, PLCG1 SH2 domains (Homo sapiens, UniProt P19174); assay: FP saturation binding, construct not stated; conditions: result in words
T4 sequence (P19174 550-756 limits assumed): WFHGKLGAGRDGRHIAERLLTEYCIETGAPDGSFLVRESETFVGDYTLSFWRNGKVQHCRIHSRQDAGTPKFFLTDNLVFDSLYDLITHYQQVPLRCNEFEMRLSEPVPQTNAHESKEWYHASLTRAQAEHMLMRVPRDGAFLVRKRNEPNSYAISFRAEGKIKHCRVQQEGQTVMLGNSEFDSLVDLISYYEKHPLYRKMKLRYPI
How it was run: as §1

SH2D1A SH2 domain = SH2D1A SH2 domain (Homo sapiens, UniProt O60880); assay: FP saturation binding; conditions: result in words
How it was run: as §1

[3] = target: T5, SHC1 PTB domain (SHC1.PTB) (Homo sapiens, UniProt P29353); assay: FP saturation binding; conditions: result in words
T5 sequence (P29353 156-339 limits assumed): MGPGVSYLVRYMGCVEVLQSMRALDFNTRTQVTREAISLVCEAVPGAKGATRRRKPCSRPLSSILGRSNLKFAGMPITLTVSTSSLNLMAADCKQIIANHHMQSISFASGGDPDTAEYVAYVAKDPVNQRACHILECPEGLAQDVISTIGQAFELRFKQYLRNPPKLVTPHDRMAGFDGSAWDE
How it was run: as §1

SHC1 SH2 domain = target: T6, SHC1 SH2 domain (Homo sapiens, UniProt P29353); assay: FP saturation binding; conditions: result in words
T6 sequence (P29353 488-579 limits assumed): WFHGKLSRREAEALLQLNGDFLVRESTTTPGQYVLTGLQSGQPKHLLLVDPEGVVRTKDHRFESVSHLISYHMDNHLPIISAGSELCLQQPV
How it was run: (§2)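 Tandem SH2 proteins were kept with their linkers. Synthetic phosphotyrosine peptides were run in automated high-throughput FP saturation binding. Millipolarization was fitted to Pobs = Pmax·[Protein]/(KD+[Protein]) by least squares to give KD per protein/peptide pair.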

CRK SH2 domain = CRK SH2 domain (Homo sapiens, UniProt P46108); assay: FP saturation binding; conditions: result in words
How it was run: as §1

CRKL SH2 domain = CRKL SH2 domain (Homo sapiens, UniProt P46109); assay: FP saturation binding; conditions: result in words
How it was run: as §1

GRB2 SH2 domain = GRB2 SH2 domain (Homo sapiens, UniProt P62993); assay: FP saturation binding; conditions: result in words
How it was run: as §2

GRAP2 SH2 domain = GRAP2 SH2 domain (Homo sapiens, UniProt O75791); assay: FP saturation binding; conditions: result in words
How it was run: as §2

[4] = tested on: PIK3R-derived SH2 domains; assay: FP saturation binding, domain family; design: species or system human; conditions: FP, result in words
How it was run: as §1

PIK3R3 SH2 domains = assay: FP saturation binding, construct not stated; design: species or system human; conditions: result in words
How it was run: as §1

PIK3R1 SH2 domains = PIK3R1 SH2 domains (Homo sapiens, UniProt P27986); assay: FP saturation binding, construct not stated; conditions: result in words
How it was run: as §1

PLCG2 SH2 domains = target: T7, PLCG2 SH2 domains (Homo sapiens, UniProt P16885); assay: FP saturation binding, construct not stated; conditions: result in words
T7 sequence (P16885 532-735 limits assumed): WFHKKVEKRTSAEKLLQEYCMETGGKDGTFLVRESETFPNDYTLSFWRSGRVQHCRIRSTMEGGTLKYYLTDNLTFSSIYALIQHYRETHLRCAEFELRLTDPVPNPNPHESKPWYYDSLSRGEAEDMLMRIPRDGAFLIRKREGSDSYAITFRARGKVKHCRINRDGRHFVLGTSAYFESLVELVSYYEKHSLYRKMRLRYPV
How it was run: as §1

Chain of CRK SH2 domain (P46108 13-118 limits assumed): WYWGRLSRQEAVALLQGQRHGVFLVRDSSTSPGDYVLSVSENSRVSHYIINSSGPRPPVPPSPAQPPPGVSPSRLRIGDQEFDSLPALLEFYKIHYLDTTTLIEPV
Chain of PIK3R1 SH2 domains (P27986 2-724): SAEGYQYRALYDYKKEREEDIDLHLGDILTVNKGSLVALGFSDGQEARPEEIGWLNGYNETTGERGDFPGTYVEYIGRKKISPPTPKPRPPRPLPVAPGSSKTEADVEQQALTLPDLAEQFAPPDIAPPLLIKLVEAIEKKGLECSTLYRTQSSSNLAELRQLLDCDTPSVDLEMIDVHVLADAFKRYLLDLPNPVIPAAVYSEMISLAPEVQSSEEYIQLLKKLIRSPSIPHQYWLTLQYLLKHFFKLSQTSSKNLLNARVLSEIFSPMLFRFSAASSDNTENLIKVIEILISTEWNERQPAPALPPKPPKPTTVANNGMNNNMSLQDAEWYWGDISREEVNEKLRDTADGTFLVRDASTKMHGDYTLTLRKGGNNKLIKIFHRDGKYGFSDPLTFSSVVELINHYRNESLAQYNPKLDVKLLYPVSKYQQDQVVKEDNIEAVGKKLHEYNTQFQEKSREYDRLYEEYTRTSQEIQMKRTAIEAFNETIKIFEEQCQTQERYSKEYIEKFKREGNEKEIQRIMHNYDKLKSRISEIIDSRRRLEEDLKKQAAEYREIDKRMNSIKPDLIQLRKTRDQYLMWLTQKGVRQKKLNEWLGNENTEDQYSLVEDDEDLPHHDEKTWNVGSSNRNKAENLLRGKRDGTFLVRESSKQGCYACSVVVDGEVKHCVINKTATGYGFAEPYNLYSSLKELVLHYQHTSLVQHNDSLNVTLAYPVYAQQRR
Chain of GRB2 SH2 domain (P62993 60-152 limits assumed): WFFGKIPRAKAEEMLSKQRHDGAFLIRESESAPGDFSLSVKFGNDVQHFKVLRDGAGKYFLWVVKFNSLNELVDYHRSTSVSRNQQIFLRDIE
Chain of SH2D1A SH2 domain (O60880 6-104 limits assumed): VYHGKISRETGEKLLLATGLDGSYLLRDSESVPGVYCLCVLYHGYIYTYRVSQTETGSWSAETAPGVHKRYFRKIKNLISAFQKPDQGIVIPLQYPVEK
Chain of CRKL SH2 domain (P46109 14-102 limits assumed): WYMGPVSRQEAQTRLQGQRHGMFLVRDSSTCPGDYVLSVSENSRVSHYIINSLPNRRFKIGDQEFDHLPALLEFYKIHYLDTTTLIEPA
Chain of GRAP2 SH2 domain (O75791 58-149 limits assumed): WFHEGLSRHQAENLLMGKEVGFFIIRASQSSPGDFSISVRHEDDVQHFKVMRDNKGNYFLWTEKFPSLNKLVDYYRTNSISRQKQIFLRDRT

CVAPXPSLLSSEd [c-Met Tyr(P)-1365]
recruitment of SH2D1B SH2 domain (SH2D1B SH2 domain): interactions | recruitment of Shp2/PTPN11 SH2 domain (Shp2/PTPN11 SH2 domain): recruit | recruitment of c-Src family kinase SH2 domains [1]: interactions | recruitment of tensin family SH2 domains [2]: interactions | recruitment of RASA1 SH2 domains (RASA1 SH2 domains): interactions | recruitment of PLCG1 SH2 domains (PLCG1 SH2 domains): interactions | recruitment of SH2D1A SH2 domain (SH2D1A SH2 domain): interactions

DITVXLLQGRRLd [c-Met Tyr(P)-1295]
recruitment of Shp2/PTPN11 SH2 domain (Shp2/PTPN11 SH2 domain): recruit

DPQDXLLLINCQd [GAB1 Tyr(P)-183]
interaction with SHC1 PTB domain [3]: interactions were observed | interaction with SHC1 SH2 domain (SHC1 SH2 domain): interactions were identified

DRIFXLVADSEEd [GAB1 Tyr(P)-95]
recruitment of CRK SH2 domain (CRK SH2 domain): CRK SH2 domain recruitment | interaction with SHC1 SH2 domain (SHC1 SH2 domain): interactions were identified

DSSLXNLPRSYSd [GAB1 Tyr(P)-259]
recruitment of CRK SH2 domain (CRK SH2 domain): no CRK SH2 domain interactions | recruitment of CRKL SH2 domain (CRKL SH2 domain): CRKL SH2 domain interactions

DVWSXGIFLWELd [c-Kit Tyr(P)-855]
recruitment of CRK SH2 domain (CRK SH2 domain): recruited | recruitment of tensin family SH2 domains [2]: recruited

EAALXKNLLHSKd [c-Kit Tyr(P)-703]
recruitment of GRB2 SH2 domain (GRB2 SH2 domain): detectably recruited | recruitment of GRAP2 SH2 domain (GRAP2 SH2 domain): detectably recruited

ERVDXVVVDQQKd [GAB1 Tyr(P)-689]
recruitment of SH2D1B SH2 domain (SH2D1B SH2 domain): able to recruit | recruitment of PIK3R (PI3KR) SH2 domains [4]: able to recruit | recruitment of Shp2/PTPN11 SH2 domain (Shp2/PTPN11 SH2 domain): unable to recruit | recruitment of c-Src family kinase SH2 domains [1]: able to recruit | recruitment of PLCG1 SH2 domains (PLCG1 SH2 domains): able to recruit | interaction with SHC1 SH2 domain (SHC1 SH2 domain): interactions were identified

EYCCXGDLLNFLd [c-Kit Tyr(P)-675]
recruitment of c-Src family kinase SH2 domains [1]: recruited | recruitment of CRK SH2 domain (CRK SH2 domain): recruited

FENSXIFDINTId [GAB1 Tyr(P)-83]
interaction with SHC1 PTB domain [3]: interactions were observed | interaction with SHC1 SH2 domain (SHC1 SH2 domain): interactions were identified

IGEHXVHVNATYd [c-Met Tyr(P)-1349]
recruitment of SH2D1B SH2 domain (SH2D1B SH2 domain): moderate affinity | recruitment of PLCG1 SH2 domains (PLCG1 SH2 domains): moderate affinity

KLKRXAWKRRWFd [GAB1 Tyr(P)-24]
interaction with SHC1 PTB domain [3]: interactions were observed | recruitment of CRK SH2 domain (CRK SH2 domain): CRK SH2 domain recruitment

LDENXVPMNPNSd [GAB1 Tyr(P)-447]
recruitment of PIK3R3 (PIK3R3 SH2 domains): high affinity | recruitment of PIK3R1 (PIK3R1 SH2 domains): confirmed

LPIDXYFPPQKTd [AR Tyr(P)-551]
recruitment of PLCG2 SH2 domains (PLCG2 SH2 domains): recruitment sites | recruitment of PLCG1 SH2 domains (PLCG1 SH2 domains): recruitment sites

LPPPXQLINVPPd [GAB1 Tyr(P)-162]
interaction with SHC1 SH2 domain (SHC1 SH2 domain): unable to detect
